Reference: ChEMBL document CHEMBL4359875, “Development of novel theranostic agents for in vivo amyloid imaging and protective effects on human neuroblastoma cells” (Eur J Med Chem, 2019)
Calls of active or inactive are those of the source. The rule behind the calls is not given here.

Experiments:
[1] = target: T1, Amyloid-beta precursor protein (Homo sapiens, UniProt P05067); test: Inhibition of amyloid beta 1 to 42 (unknown origin)-induced ROS production in human SH-SY5Y cells at 1 and 5 uM incubated for 24 hrs by DCFH-DA staining based fluorescence assay; assay type: cell-based
T1 sequence (P05067 whole entry): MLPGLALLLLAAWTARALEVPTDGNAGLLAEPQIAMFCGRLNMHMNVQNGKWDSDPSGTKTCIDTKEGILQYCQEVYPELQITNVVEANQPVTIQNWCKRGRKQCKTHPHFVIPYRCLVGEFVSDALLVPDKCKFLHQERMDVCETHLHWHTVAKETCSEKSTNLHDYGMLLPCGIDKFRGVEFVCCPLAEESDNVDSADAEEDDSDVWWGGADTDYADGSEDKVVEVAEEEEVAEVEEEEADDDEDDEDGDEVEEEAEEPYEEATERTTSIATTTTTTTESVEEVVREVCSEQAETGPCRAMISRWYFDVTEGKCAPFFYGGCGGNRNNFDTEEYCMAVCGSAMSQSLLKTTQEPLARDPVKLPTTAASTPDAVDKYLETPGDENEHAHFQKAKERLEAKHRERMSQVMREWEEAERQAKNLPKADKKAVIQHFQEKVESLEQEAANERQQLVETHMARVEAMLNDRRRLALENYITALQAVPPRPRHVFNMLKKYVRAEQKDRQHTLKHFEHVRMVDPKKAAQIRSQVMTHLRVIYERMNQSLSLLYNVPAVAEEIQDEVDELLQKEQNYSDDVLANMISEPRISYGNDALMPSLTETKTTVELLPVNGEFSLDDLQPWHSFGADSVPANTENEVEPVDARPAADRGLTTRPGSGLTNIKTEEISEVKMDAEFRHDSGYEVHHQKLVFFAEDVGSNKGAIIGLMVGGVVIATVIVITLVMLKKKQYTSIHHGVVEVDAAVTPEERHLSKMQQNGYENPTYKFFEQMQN
Summary of the method: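 SH-SY5Y at 5000 cells/well, incubated overnight. Medium then replaced with Aβ1-42 (2 μM final) alone or with compound (1 and 5 μM) for 24 h at 37 °C, 5% CO2. DCFH-DA 10 μM added for 30 min at 37 °C, cells washed twice. Fluorescence read at ex/em 488/525 nm. Mean ± SD, Student's t test.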

[2] = Stability in mouse plasma assessed as remaining compound at 50 uM incubated for 30 to 60 mins by HPLC analysis; assay type: ADME, cell-free; conditions: read-out: Stability
Summary of the method: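 Compound in ethanol (50 μM) added to plasma (1:9 by volume), with PBS as the standard. Incubated at 37 °C for 30 or 60 min. Mixture treated twice with acetonitrile and centrifuged. Supernatant analysed by HPLC on C18 with CH3CN/H2O 85:15 at 1 mL/min, 30 °C.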

[3] = Photostability of compound; assay type: physicochemical
[4] = Metal chelating activity assessed as compound-Cu2+ complex formation at 20 uM by UV-visible spectroscopy
Summary of the method: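 UV/Vis titration: compound 20 μM in water with CuSO4 added from 0 to 1000 μM. Spectrum recorded after each addition. Triplicate.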

[5] = target: T1, Amyloid-beta precursor protein; test: Binding affinity to amyloid beta 1 to 42 (unknown origin) in PBS buffer at pH 7.4 assessed as binding constant by fluorescence based assay
Summary of the method: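 Synthetic Aβ1-42 aggregates in PBS. Kd from a saturation binding assay read by fluorescence. Triplicate, mean ± SD.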

[6] = target: T1, Amyloid-beta precursor protein; test: Inhibition of amyloid beta 1 to 42 (unknown origin)-induced cytotoxicity in human SH-SY5Y cells at 1 to 5 uM incubated for 24 hrs by MTT assay; assay type: cell-based
Summary of the method: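 SH-SY5Y at 5000 cells/well, incubated overnight. Treated for 24 h with 5 μM Aβ1-42 monomer plus compound (1 or 5 μM). MTT (5 mg/mL) added for 4 h, absorbance read at 570 nm.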

SH-SY5Y = test: Dark toxicity against human SH-SY5Y cells assessed as reduction in cell viability at 50 uM incubated for 24 hrs by MTT assay; assay type: cell-based
Summary of the method: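 SH-SY5Y seeded at 5000 cells/well and incubated overnight. Compound added at a range of concentrations for 24 h, run with or without light exposure. MTT (5 mg/mL) added for 4 h, then absorbance read at 570 nm.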

[7] = target: T1, Amyloid-beta precursor protein; test: Binding affinity to amyloid beta 1 to 42 (unknown origin) in PBS buffer at pH 7.4 assessed as increase in blue shift in maximum absorption at 0.2 uM by fluorescence based assay
Summary of the method: (§1)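 Fluorescence titration in PBS pH 7.4: probe 0.2 μM with stepwise addition of synthetic Aβ1-42 aggregates (0 to 10.0 μM). Emission maxima compared with probe alone in PBS.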

Mus musculus [8] = test: In vivo binding affinity to amyloid beta 1 to 42 in APP/PS1 double transgenic C57BL/6 mouse brain assessed as amyloid-beta plaque-compound complex formation at 4 mg/kg, iv measured for 5 to 60 mins by NIR imaging analysis; assay type: functional, organism-based
Summary of the method: (§2)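 Male APP/PS1 double-transgenic and age-matched wild-type C57BL/6 mice, 12 months old, shaved. Compound 4 mg/kg in 50 μl of 20% DMSO/80% propylene glycol given via tail vein. Mice kept under 2.5% isoflurane in oxygen. Head NIR fluorescence imaged before and at time points from 5 to 60 min after dosing.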

Mus musculus [9] = test: In vivo binding affinity to amyloid beta 1 to 42 in C57BL/6 mouse brain assessed as amyloid-beta plaque-compound complex formation at 4 mg/kg, iv measured for 5 to 60 mins by NIR imaging analysis; assay type: functional, organism-based; summary of the method: as §2
[10] = target: Amyloid-beta precursor protein (Mus musculus) (UniProt P12023); test: Binding affinity to amyloid beta 1 to 42 in C57BL/6 mouse brain hippocampus assessed as plague formation at 1 uM incubated for 5 mins by fluorescence microscopy
Amyloid-beta precursor protein (Mus musculus), sequence (P12023 whole entry): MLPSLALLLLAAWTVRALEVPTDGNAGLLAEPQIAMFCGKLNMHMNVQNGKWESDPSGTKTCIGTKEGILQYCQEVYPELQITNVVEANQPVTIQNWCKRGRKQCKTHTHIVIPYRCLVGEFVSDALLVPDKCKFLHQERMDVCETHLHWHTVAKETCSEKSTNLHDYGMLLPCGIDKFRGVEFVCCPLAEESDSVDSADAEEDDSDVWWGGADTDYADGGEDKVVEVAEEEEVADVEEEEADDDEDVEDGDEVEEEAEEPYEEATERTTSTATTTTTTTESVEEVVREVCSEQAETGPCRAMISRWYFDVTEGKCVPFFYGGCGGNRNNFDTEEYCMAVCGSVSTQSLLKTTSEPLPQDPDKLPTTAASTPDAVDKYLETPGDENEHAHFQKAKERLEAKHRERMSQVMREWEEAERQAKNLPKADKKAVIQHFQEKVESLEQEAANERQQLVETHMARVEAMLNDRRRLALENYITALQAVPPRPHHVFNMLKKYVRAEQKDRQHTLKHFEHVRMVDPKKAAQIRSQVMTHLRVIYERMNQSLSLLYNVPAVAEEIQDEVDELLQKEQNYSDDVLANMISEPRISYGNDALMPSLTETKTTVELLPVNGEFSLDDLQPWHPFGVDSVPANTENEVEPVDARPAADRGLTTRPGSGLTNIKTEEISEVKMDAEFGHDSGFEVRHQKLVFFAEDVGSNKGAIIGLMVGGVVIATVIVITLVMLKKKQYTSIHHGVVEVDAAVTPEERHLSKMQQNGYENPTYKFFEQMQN
Summary of the method: (§3)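 Frozen brain sections from male APP/PS1 double transgenic mice and age-matched male C57BL/6 wild-type mice, both 10 months old. Sections were washed in PBS to remove OCT, then stained with 1 μM probe or ThT in 10% ethanol for 5 min at room temperature. They were washed twice with ethanol and PBS (0.1 M, pH 7.4) for 10 min. Cortex and hippocampus were imaged by fluorescence microscopy with GFP and Cy5 filter sets.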

[11] = target: Amyloid-beta precursor protein (Mus musculus) (UniProt P12023); test: Binding affinity to amyloid beta 1 to 42 in double transgenic C57BL/6 APPswe/PSEN1 mouse assessed as plaque formation in cortex region at 1 uM incubated for 5 mins by fluorescence microscopy; summary of the method: as §3
[12] = target: T1, Amyloid-beta precursor protein; test: Inhibition of amyloid beta 1 to 42 aggregation in human SH-SY5Y cells incubated for 48 hrs by fluorescence microscopy; assay type: cell-based
Summary of the method: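 SH-SY5Y seeded at 2000 cells/well with Aβ1-42 monomer (0.25 μM) alone or plus compound (0.05 or 0.5 μM), 48 h at 37 °C, 5% CO2. Controls got compound after the 2 days. Read as average pixel intensity of four random fields by fluorescence microscopy. Three independent experiments.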

[13] = target: Amyloid-beta precursor protein (Mus musculus) (UniProt P12023); test: Binding affinity to amyloid beta 1 to 42 in double transgenic C57BL/6 APPswe/PSEN1 mouse assessed as plaque formation in hippocampus region at 1 uM incubated for 5 mins by fluorescence microscopy; summary of the method: as §3
[14] = target: Amyloid-beta precursor protein (Mus musculus) (UniProt P12023); test: Binding affinity to amyloid beta 1 to 42 in C57BL/6 mouse brain cortex assessed as plague formation at 1 uM incubated for 5 mins by fluorescence microscopy; summary of the method: as §3
[15] = target: T1, Amyloid-beta precursor protein; test: Binding affinity to amyloid beta 1 to 42 (unknown origin) in PBS buffer at pH 7.4 assessed as increase in red shift in maximum absorption at 0.2 uM by fluorescence based assay; summary of the method: as §1

Row | Compound | Activity [1] | remaining at 50 µM [2] [%] | Stability [3] | Activity [4] | Kd [5] [µM] | Activity [6] | Activity (SH-SY5Y) | fold change (FC) [7] | Activity (Mus musculus [8]) | Activity (Mus musculus [9]) | Activity [10] | Activity [11] | inhibition [12] | Activity [13] | Activity [14] | fold change (FC) [15]
1 | CN1c2ccccc2Sc2cc(/C=C3/SC(=S)N(CC(=O)OCC(O)CO)C3=O)ccc21 (stereo not drawn) | Active | > 96 | Stable | Active | 0.0349 | Active | Non-Toxic | 9.5 |  |  |  |  |  |  |  | 
2 | CN1c2ccccc2Sc2cc(/C=C3/SC(=S)N(CC(=O)OCC4COC(C)(C)O4)C3=O)ccc21 (stereo not drawn) |  | > 96 | Stable |  | 0.0245 |  | Non-Toxic | 22 | Active | inactive | inactive | Active | Dose-dependent effect | Active | inactive | 
3 | CCOC(=O)CN(CC(=O)OCC)C(=O)CN1C(=O)/C(=C\c2ccc3c(c2)Sc2ccccc2N3C)SC1=S |  | > 96 | Stable |  | 0.0463 |  | Non-Toxic | 38.3 |  |  |  |  |  |  |  | 
4 | CN1c2ccccc2Sc2cc(/C=C3/SC(=S)N(CC(=O)N(CC(=O)O)CC(=O)O)C3=O)ccc21 | Active | > 96 | Stable | Active | 0.0765 | Active | Non-Toxic |  |  |  |  |  |  |  |  | 2.4
